Measurements: PMC6777341 (ACS chemical neuroscience, 2017)
Marks after values point to notes of the source that are not given here. Each block holds one compound with its values, some of them ahead of it.

Legend:
human NPFF1 receptor = human NPFF1 receptor (Homo sapiens, UniProt Q9GZQ6); assay: NPFF1 calcium mobilization assay; type: cell-based; settings: for Ca^2+ NPFF1 Ke: Table 1
human NPFF2 receptor = human NPFF2 receptor (Homo sapiens, UniProt Q9Y5X5); assay: NPFF2 calcium mobilization assay; type: cell-based; settings: for Ca^2+ NPFF2 Ke: Table 1
Chain of human NPFF2 receptor (Q9Y5X5 whole entry): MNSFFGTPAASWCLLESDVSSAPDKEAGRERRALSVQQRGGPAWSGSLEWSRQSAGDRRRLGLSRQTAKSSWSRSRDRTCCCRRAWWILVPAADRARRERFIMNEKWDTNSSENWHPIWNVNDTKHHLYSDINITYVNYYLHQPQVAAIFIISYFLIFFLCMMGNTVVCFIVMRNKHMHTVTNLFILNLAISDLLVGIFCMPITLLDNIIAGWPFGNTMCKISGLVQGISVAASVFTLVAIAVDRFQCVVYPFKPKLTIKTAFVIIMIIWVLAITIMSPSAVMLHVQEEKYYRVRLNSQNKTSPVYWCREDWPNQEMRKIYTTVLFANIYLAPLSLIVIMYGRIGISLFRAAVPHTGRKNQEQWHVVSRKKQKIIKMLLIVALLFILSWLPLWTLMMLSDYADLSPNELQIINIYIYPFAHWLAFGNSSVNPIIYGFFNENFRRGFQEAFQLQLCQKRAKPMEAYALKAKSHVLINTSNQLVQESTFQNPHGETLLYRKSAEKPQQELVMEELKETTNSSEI

human NPFFR1 = human NPFFR1 (Homo sapiens, UniProt Q9GZQ6); assay: Lance cAMP assay, NPFFR1-CHO cells; type: cell-based
Chain of human NPFFR1 (Q9GZQ6 whole entry): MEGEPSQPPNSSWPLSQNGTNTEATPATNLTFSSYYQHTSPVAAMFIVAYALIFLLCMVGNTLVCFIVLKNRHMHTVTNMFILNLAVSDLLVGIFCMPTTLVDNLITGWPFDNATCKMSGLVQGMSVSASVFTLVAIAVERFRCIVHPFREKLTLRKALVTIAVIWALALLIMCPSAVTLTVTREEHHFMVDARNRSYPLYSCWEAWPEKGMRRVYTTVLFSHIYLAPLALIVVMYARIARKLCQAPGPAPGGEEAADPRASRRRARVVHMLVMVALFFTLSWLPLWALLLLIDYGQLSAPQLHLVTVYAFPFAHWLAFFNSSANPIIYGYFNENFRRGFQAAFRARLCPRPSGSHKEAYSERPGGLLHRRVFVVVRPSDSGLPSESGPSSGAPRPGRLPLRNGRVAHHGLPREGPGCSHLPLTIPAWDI

human NPFFR2 = human NPFFR2 (Homo sapiens, UniProt Q9Y5X5); assay: Lance cAMP assay, NPFFR2-CHO cells; type: cell-based
Chain of human NPFFR2 (Q9Y5X5 whole entry): as the sequence (Q9Y5X5 whole entry) above

MDCK-MDR1 cells = assay: Bidirectional MDCK-MDR1 permeability assay; type: in vitro ADME
How it was run: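 MDCK-MDR1 cells at passage 5 were grown 3 days on polycarbonate Transwell supports in DMEM/10% FBS, then rinsed and equilibrated 30 min at 37 °C in HBSS with 10 mM HEPES, 0.25% BSA, pH 7.4, and TEER was measured. Test compound at 10 μM was added apically (A-to-B) or basolaterally (B-to-A) at 37 °C with agitation.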

[1] = test system: fentanyl-induced hyperalgesia; assay: Fentanyl-induced hyperalgesia; type: in vivo, rat; settings: rats, i.p., day 1 after fentanyl, N=6
NPFF receptors = assay: Curve-shift assays, type of antagonism; type: cell-based, human; settings: standard incubation; typical competitive profile with longer incubations
[2] = apparent Ke from right shift of NPFF curve, 15 min pretreatment
[3] = footnote c: pre-incubation 45 min or 1 hr

Chain of human NPFF1 receptor (Q9GZQ6 whole entry): as the sequence (Q9GZQ6 whole entry) above

NPFF1 antagonist activity (in words) (human NPFF1 receptor; calcium mobilization assay): inactive | NPFF2 antagonist activity (in words) (human NPFF2 receptor; calcium mobilization assay): inactive
Structure (SMILES): CNC(=O)[C@@H]1C[C@H](NCc2ccc(OC)cc2)CN1Cc1ccccc1Cl [Compound 10, (2S,4S)-1-[(2-Chlorophenyl)methyl]-4-{[(4-methoxyphenyl)methyl]amino}-N-methylpyrrolidine-2-carboxamide]

Ca^2+ NPFF1 Ke (human NPFF1 receptor; [2]): >10^b μM | NPFF1 Ke (human NPFF1 receptor; calcium mobilization assay): > 10 µM | NPFF1 antagonist activity (in words) (human NPFF1 receptor; calcium mobilization assay): inactive | Ca^2+ NPFF2 Ke (human NPFF2 receptor; [2]): >10^b μM | NPFF2 antagonist activity (in words) (human NPFF2 receptor; calcium mobilization assay): inactive
Structure (SMILES): CCNC(=O)[C@@H]1C[C@H](NCc2ccc(OC)cc2)CN1Cc1ccccc1Cl [Compound 11, (2S,4S)-1-[(2-Chlorophenyl)methyl]-N-ethyl-4-{[(4-methoxyphenyl)methyl]amino} pyrrolidine-2-carboxamide]

Ca^2+ NPFF1 Ke (human NPFF1 receptor; [2]): 1.24 ± 0.14 µM
Structure (SMILES): CCCCNC(=O)[C@@H]1C[C@H](NCc2ccc(OC)cc2)CN1Cc1ccccc1Cl [Compound 13, (2S,4S)-N-Butyl-1-[(2-chlorophenyl)methyl]-4-{[(4-methoxyphenyl)methyl]amino} pyrrolidine-2-carboxamide]

Ca^2+ NPFF1 Ke (human NPFF1 receptor; [2]): 1.50 ± 0.06 µM | Ca^2+ NPFF2 Ke (human NPFF2 receptor; [2]): 3.68 ± 0.35^b μM
Structure (SMILES): CCC(C)NC(=O)[C@@H]1C[C@H](NCc2ccc(OC)cc2)CN1Cc1ccccc1Cl (stereo partly drawn) [Compound 14, (2S,4S)-N-(Butan-2-yl)-1-[(2-chlorophenyl)methyl]-4-{[(4-methoxyphenyl)methyl]amino} pyrrolidine-2-carboxamide]

Ca^2+ NPFF1 Ke (human NPFF1 receptor; [2]): 1.88 ± 0.21 µM | Ca^2+ NPFF2 Ke (human NPFF2 receptor; [3]): 1.26 ± 0.8^c μM
Structure (SMILES): COc1ccc(CN[C@H]2C[C@@H](C(=O)NC(C)(C)C)N(Cc3ccccc3Cl)C2)cc1 [Compound 15, (2S,4S)-N-tert-Butyl-1-[(2-chlorophenyl)methyl]-4-{[(4-methoxyphenyl)methyl]amino} pyrrolidine-2-carboxamide]

Hill slope of NPFF + compound curve (human NPFF1 receptor; calcium mobilization assay, NPFF1 cells): 1.7 | Hill slope of NPFF + compound curve (human NPFF2 receptor; calcium mobilization assay, FF2 cells): 1.1 | Kb (human NPFFR1): 0.36 ± 0.08 µM | Hill slope of NPFF + compound curve (human NPFFR1; cAMP assay, NPFF1 cells): 1.3 | Hill slope of NPFF + compound curve (human NPFFR2; cAMP assay, FF2 cells): 1.3 | rate B to A (MDCK-MDR1 cells; MDCK-MDR1): 6.7e-06 cm/s | rate apical (A) to basolateral (B) (MDCK-MDR1 cells; MDCK-MDR1): 7.6e-06 cm/s | Pgp substrate status (MDCK-MDR1 cells; as indicated by the efflux ratio): not Pgp substrates
Structure (SMILES): CCCCCNC(=O)[C@@H]1C[C@H](NCc2ccc(OC)cc2)CN1Cc1ccccc1Cl [Compound 16, (2S,4S)-1-[(2-Chlorophenyl)methyl]-4-{[(4-methoxyphenyl)methyl]amino}-N-pentylpyrrolidine-2-carboxamide]
doses significantly different from vehicle (Bonferroni post hoc) [1]: significant differences at 10 and 32 mg/kg

Kb (human NPFFR1): 1.98 ± 0.28 µM | Kb (human NPFFR2): 2.48 ± 0.27 µM
Structure (SMILES): CCCCCCNC(=O)[C@@H]1C[C@H](NCc2ccc(OC)cc2)CN1Cc1ccccc1Cl [Compound 18, (2S,4S)-1-[(2-Chlorophenyl)methyl]-4-{[(4-methoxyphenyl)methyl]amino}-N-hexylpyrrolidine-2-carboxamide]

Ca^2+ NPFF1 Ke (human NPFF1 receptor; [3]): >10^b,c μM | NPFF1 antagonist activity (in words) (human NPFF1 receptor; calcium mobilization assay): completely abolished
Structure (SMILES): CCCCCCCCCCNC(=O)[C@@H]1C[C@H](NCc2ccc(OC)cc2)CN1Cc1ccccc1Cl [Compound 19, (2S,4S)-1-[(2-Chlorophenyl)methyl]-N-decyl-4-{[(4-methoxyphenyl)methyl]amino} pyrrolidine-2-carboxamide]

Ca^2+ NPFF1 Ke (human NPFF1 receptor; [2]): >10^b μM | NPFF1 antagonist activity (in words) (human NPFF1 receptor; calcium mobilization assay): inactive | NPFF2 antagonist activity (in words) (human NPFF2 receptor; calcium mobilization assay): inactive
Structure (SMILES): CCN(CC)C(=O)[C@@H]1C[C@H](NCc2ccc(OC)cc2)CN1Cc1ccccc1Cl [Compound 22, (2S,4S)-1-[(2-Chlorophenyl)methyl]-N,N-diethyl-4-{[(4-methoxyphenyl)methyl]amino} pyrrolidine-2-carboxamide]

Ca^2+ NPFF1 Ke (human NPFF1 receptor; [3]): 0.78 ± 0.08^c μM | NPFF1 Ke (human NPFF1 receptor; calcium mobilization assay): 0.78 µM | Ca^2+ NPFF2 Ke (human NPFF2 receptor; [3]): 2.01 ± 0.44^c μM | cAMP NPFF1 Ke (human NPFFR1; Table 1): 1.72 ± 0.32 µM | cAMP NPFF2 Ke (human NPFFR2; Table 1): 3.90 ± 1.1 µM | type of antagonism in curve-shift assays (NPFF receptors): insurmountable antagonism
Structure (SMILES): COc1ccc(CN[C@H]2C[C@@H](C(=O)NCc3ccccc3)N(Cc3ccccc3Cl)C2)cc1 [Compound 23, (2S,4S)-N-Benzyl-1-[(2-chlorophenyl)methyl]-4-{[(4-methoxyphenyl)methyl]amino} pyrrolidine-2-carboxamide]

Kb (human NPFF2 receptor): 2.34 ± 0.31 µM
Structure (SMILES): COc1ccc(CN[C@H]2C[C@@H](C(=O)NCCc3ccccc3)N(Cc3ccccc3Cl)C2)cc1 [Compound 24, (2S,4S)-1-[(2-Chlorophenyl)methyl]-4-{[(4-methoxyphenyl)methyl]amino}-N-(2-phenylethyl)pyrrolidine-2-carboxamide]

IC50 (human NPFF1 receptor): > 10 µM | NPFF1 antagonist activity (in words) (human NPFF1 receptor; calcium mobilization assay): completely abolished the activity
Structure (SMILES): COc1ccc(CN[C@H]2C[C@@H](C(=O)NCCCc3ccccc3)N(Cc3ccccc3Cl)C2)cc1 [Compound 25, (2S,4S)-1-[(2-Chlorophenyl)methyl]-4-{[(4-methoxyphenyl)methyl]amino}-N-(3-phenylpropyl)pyrrolidine-2-carboxamide]

Kb (human NPFFR1): 1.52 ± 0.11 µM | Kb (human NPFFR2): > 10 µM
Structure (SMILES): COc1ccc(CN[C@H]2C[C@@H](C(=O)NCCc3ccc(OC)c(OC)c3)N(Cc3ccccc3Cl)C2)cc1 [Compound 27, (2S,4S)-1-[(2-Chlorophenyl)methyl]-N-[2-(3,4-dimethoxyphenyl)ethyl]-4-{[(4-methoxyphenyl)methyl]amino}pyrrolidine-2-carboxamide]

Kb (human NPFF2 receptor): 2.08 ± 0.38 µM
Structure (SMILES): COc1ccc(CN[C@H]2C[C@@H](C(=O)NCCc3ccc(N(C)C)cc3)N(Cc3ccccc3Cl)C2)cc1 [Compound 28, (2S,4S)-1-[(2-Chlorophenyl)methyl]-N-{2-[4-(dimethylamino)phenyl]ethyl}-4-{[(4-methoxyphenyl)methyl]amino}pyrrolidine-2-carboxamide]

Kb (human NPFF2 receptor): 2.42 ± 0.26 µM
Structure (SMILES): COc1ccc(CN[C@H]2C[C@@H](C(=O)NCCc3ccc(C(C)(C)C)cc3)N(Cc3ccccc3Cl)C2)cc1 [Compound 31, (2S,4S)-N-[2-(4-tert-Butylphenyl)ethyl]-1-[(2-chlorophenyl)methyl]-4-{[(4-methoxyphenyl)methyl]amino}pyrrolidine-2-carboxamide]

Kb (human NPFF1 receptor): 0.99 ± 0.22 µM | Kb (human NPFF2 receptor): 1.83 ± 0.09 µM | Kb (human NPFFR1): 1.49 ± 0.1 µM | Kb (human NPFFR2): 2.53 ± 0.36 µM | type of antagonism in curve-shift assays (NPFF receptors): insurmountable antagonism
Structure (SMILES): COc1ccc(CN[C@H]2C[C@@H](C(=O)NCCc3ccc(Cl)cc3)N(Cc3ccccc3Cl)C2)cc1 [Compound 32, (2S,4S)-N-[2-(4-Chlorophenyl)ethyl]-1-[(2-chlorophenyl)methyl]-4-{[(4-methoxyphenyl)methyl]amino}pyrrolidine-2-carboxamide]

Kb (human NPFF2 receptor): 3.49 ± 1.4 µM
Structure (SMILES): COc1ccc(CN[C@H]2C[C@@H](C(=O)NCCc3ccc(F)c(F)c3)N(Cc3ccccc3Cl)C2)cc1 [Compound 34, (2S,4S)-1-[(2-Chlorophenyl)methyl]-N-[2-(3,4-difluorophenyl)ethyl]-4-{[(4-methoxyphenyl)methyl]amino}pyrrolidine-2-carboxamide]

Kb (human NPFFR1): 1.41 ± 0.18 µM | Kb (human NPFFR2): > 10 µM
Structure (SMILES): COc1ccc(CN[C@H]2C[C@@H](C(=O)NCCc3ccc(F)cc3)N(Cc3ccccc3Cl)C2)cc1 [Compound 35, (2S,4S)-1-[(2-Chlorophenyl)methyl]-N-[2-(4-fluorophenyl)ethyl]-4-{[(4-methoxyphenyl)methyl]amino}pyrrolidine-2-carboxamide]

Ca^2+ NPFF1 Ke (human NPFF1 receptor; [2]): 2.90 ± 0.15 µM | NPFF1 Ke (human NPFF1 receptor; calcium mobilization assay): 2.90 µM | Ca^2+ NPFF2 Ke (human NPFF2 receptor; [2]): 4.93 ± 0.02^b μM
Structure (SMILES): CCN(CC)C(=O)[C@@H]1C[C@H](NCc2ccc(OC)cc2)CN1Cc1ccccc1Cl [Compound 40, (2S,4S)-1-[(2-Chlorophenyl)methyl]-N,N-diethyl-4-{[(4-methoxyphenyl)methyl]amino} pyrrolidine-2-carboxamide]

Kb (human NPFFR1): 2.31 ± 0.42 µM | Kb (human NPFFR2): > 10 µM | type of antagonism in curve-shift assays (NPFF receptors): insurmountable antagonism
Structure (SMILES): CCCN(CCC)C(=O)[C@@H]1C[C@H](NCc2ccc(OC)cc2)CN1Cc1ccccc1Cl [Compound 41, (2S,4S)-1-[(2-Chlorophenyl)methyl]-4-{[(4-methoxyphenyl)methyl]amino}-N,N-dipropylpyrrolidine-2-carboxamide]

type of antagonism in curve-shift assays (NPFF receptors): insurmountable antagonism
Structure (SMILES): COc1ccc(CN[C@H]2C[C@@H](C(=O)N3CCN(c4ccccc4)CC3)N(Cc3ccccc3Cl)C2)cc1 [Compound 42, (3S,5S)-1-[(2-Chlorophenyl)methyl]-N-[(4-methoxyphenyl)methyl]-5-(4-phenylpiperazine-1-carbonyl)pyrrolidin-3-amine]

Kb (human NPFFR1): 1.07 ± 0.2 µM | Kb (human NPFFR2): 2.74 ± 0.21 µM
Structure (SMILES): CCCCCNC(=O)[C@@H]1C[C@H](NCc2ccc(SC)cc2)CN1Cc1ccccc1Cl [Compound 43, (2S,4S)-1-[(2-Chlorophenyl)methyl]-4-{[(4-(methylthio)phenyl)methyl]amino}-N-pentylpyrrolidine-2-carboxamide]

Kb (human NPFFR1): 1.3 ± 0.14 µM | Kb (human NPFFR2): > 10 µM
Structure (SMILES): CSc1ccc(CN[C@H]2C[C@@H](C(=O)NCCc3ccccc3)N(Cc3ccccc3Cl)C2)cc1 [Compound 44, (2S,4S)-1-[(2-Chlorophenyl)methyl]-4-{[(4-(methylthio)phenyl)methyl]amino}-N-(2-phenylethyl)pyrrolidine-2-carboxamide]

Kb (human NPFFR1): 1.07 ± 0.27 µM | Kb (human NPFFR2): > 10 µM
Structure (SMILES): CSc1ccc(CN[C@H]2C[C@@H](C(=O)NCCc3ccc(F)c(F)c3)N(Cc3ccccc3Cl)C2)cc1 [Compound 47, (2S,4S)-1-[(2-Chlorophenyl)methyl]-N-[2-(3,4-difluorophenyl)ethyl]-4-{[(4-(methylthio)phenyl)methyl]amino}pyrrolidine-2-carboxamide]
